Assay outcomes from PubChem.
Compounds with a hit are over-represented: about 1.8% of the library has one in this group of screens.
M5 antag = blocks acetylcholine activation of human M5 receptor; CHO-hM5 cells, Fluo-8 calcium fluorescence, ACh EC80; inhibition, % at 3 µM; AID 624040; P08912; hit rate 0.59% among 360,000;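 active means inhibition above a per-plate cutoff, the mean of that plate's test compounds plus 3 SD, cut at about 27% in these data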;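 further: 0% = acetylcholine EC80 with DMSO and 100% = DMSO without agonist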
M4 ag = CHRM4 agonism in calcium assay. AID 624127. hit rate 0.14% among 360,000. P08173. CHO-K1 hM4/Gqi5, Fluo-8 calcium fluorescence; vehicle 0%, full acetylcholine response 100%. activation, % at 3 µM;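 active means activation above the run mean over all test wells plus 3 SD, cut at about 32% in these data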;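 further: peak over basal fluorescence ratio per well then scaled between controls; 0% = DMSO wells and 100% = acetylcholine at EC100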
M4 antag = blocks acetylcholine activation of human M4 receptor | P08173 | CHO-hM4 cells, ACh EC80, Fluo-8 calcium fluorescence | inhibition, % at 3 µM | hit rate 0.73% among 360,000;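 active means inhibition above its plate's cutoff, the mean inhibition of sample wells plus 3 SD, cut at about 27% in these data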;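 further: 0% = acetylcholine EC80 with DMSO and 100% = DMSO without agonist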
M4 PAM = CHRM4 positive allosteric modulation; P08173; CHO-K1 hM4/Gqi5, Fluo-8 calcium fluorescence, ACh EC20; 0% = ACh EC20, 100% = maximal ACh; activation, % at 3 µM; hit rate 0.4% among 360,000; AID 624126;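 active means activation above its plate's cutoff, the mean activation of sample wells plus 3 SD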
M5 PAM = CHRM5 positive allosteric modulation; P08912; CHO-K1 hM5, Fluo-8 calcium, ACh EC20 PAM; 0% = ACh EC20, 100% = ACh EC100; activation, % at 3 µM; hit rate 0.3% among 360,000; AID 624038;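 active means activation above the run cutoff, the mean activation of all test compounds plus 3 SD, cut at about 18% in these data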
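Assay system: CHO-K1 hM5 cells. Also added: acetylcholine at EC20 concentration, added after compound. Dosing: 3 µM, single dose. Times: compound preincubation 140 s before EC20 acetylcholine addition. Signal: Fluo-8 calcium fluorescence. Measure: % activation relative to EC20 and EC100 ACh responses. Repeats: singlicate, one well per test compound.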
CHRM5 agonist = agonists of human muscarinic M5 receptor (CHRM5); hit rate 0.19% among 360,000; AID 624037; P08912; CHO-K1 hM5 cells, Fluo-8 calcium fluorescence; 0% DMSO wells, 100% maximal acetylcholine response; activation, % at 3 µM;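 active means activation above the run's mean over test compounds plus 3 SD, cut at about 23% in these data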;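 further: signal is peak over basal fluorescence ratio across the kinetic read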
Starred values were filed as active, the others as inactive.

SMILES | M5 antag | M4 ag | M4 antag | M4 PAM | M5 PAM | CHRM5 agonist
O=[N+]([O-])c1ccc(-n2nncc2-c2ccccc2)cc1 | -9.3 | 0.4 | -7.6 | -9.9 | 19.5* | -17.9
COc1cc(C2C3=C(COC3=O)Oc3cc4c(cc32)OCO4)ccc1O (stereo not given) | 9.5 | 0.9 | 2.4 | -1.4 | -2.8 | -12.1
CNC(=O)c1cc(Oc2ccc(NC(=O)c3[nH]c(-c4ccccc4)c4c3C(=O)N(C)C4=O)cc2)ccn1 | -3.8 | 0.8 | -11.0 | 23.1* | 6.7 | 1.8
O=C(CNC1CCCCC1)Nc1cccc([N+](=O)[O-])c1 | 4.6 | 0.9 | 0.3 | 0.5 | 2.7 | 0.2
COc1cccc(-c2cnc(C(O)c3c(C)cccc3C)[nH]2)c1 (stereo not given) | 4.3 | 1.0 | 1.9 | 5.0 | -1.2 | 0.1
CCC(C)c1ccccc1OCCn1ccnc1 (stereo not given) | 29.7* | 1.4 | 0.6 | -3.2 | -18.4 | -6.5
COc1ccc(-c2ccc(C(=O)Nc3cccc(F)c3)c3occc23)c(C)c1 | 0.5 | 0.4 | 4.5 | -2.7 | -5.5 | -2.0
